What all share (format): functional, cell-based
A short description of test [1]: Cytotoxicity against multi-drug resistant human KB/VJ300 cells in presence of 0.1 ug/ml vincristine. The method, boiled down: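 Multidrug-resistance reversal test in vincristine-resistant KB/VJ300 cells. Test alkaloid is co-applied with vincristine at 0.1 μg/mL (0.12 μM). The IC50 of the test alkaloid is determined under this co-treatment, in μg/mL.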
In a further test the test system is KB. The test can be described thus: Cytotoxicity against vincristine-sensitive human KB cells. The method, boiled down: (§1)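 Alkaloids tested alone, without vincristine, in parallel on vincristine-sensitive KB and vincristine-resistant KB/VJ300 cells. IC50 determined, in μg/mL.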
Test [2] can be described thus: Cytotoxicity against vincristine-resistant human KB/VJ300 cells. Put shortly:
as §1

Some results are limits rather than exact numbers.

For the molecule `C/C=C1\C(=O)OC[C@H]2[C@@H]3Cc4c(n(C)c5ccc(OC)cc45)[C@H](C[C@@H]12)N3`, the values for the IC50 (in test [1]; in the test with KB; in test [2]) were 40 µM, > 25 µg/mL and > 25 µg/mL, respectively.
Take `C/C=C1/CN2CC[C@@]3(O)c4ccccc4N4[C@H](C(=O)OC)[C@H]1C[C@H]2[C@@H]43`: the concentration for half-maximal inhibition (IC50) (with KB; in test [2]) was > 25 µg/mL each time.
Regarding `COc1ccc2c(c1)c1c(n2C)[C@@H]2C[C@H]3C(=O)OC[C@H]3[C@H](C1)N2C`, the IC50 (in the test on KB; in test [2]) was > 25 µg/mL in each case.
In the case of `CC(O)C[C@@H]1C[C@@H]2N3COC[C@H]1[C@@H]3C[C@]21C(=O)Nc2ccccc21` (some centres not stated), the IC50 (in the test with KB; in test [2]) was > 25 µg/mL in each case.
Take `C[C@H](O)C[C@@H]1C[C@@H]2N[C@@H](C[C@@]23C(=O)Nc2ccccc23)[C@@H]1CO`: the IC50 (in the test with KB; in test [2]) was > 25 µg/mL throughout.
Consider `C/C=C1/CN2[C@H]3C[C@H]1C(CO)[C@@H]2Cc1c3[nH]c2ccccc12` (some centres not stated), for which the IC50 (in the test on KB; in test [2]) was > 25 µg/mL each time.
Consider `C[C@@H]1OC[C@@H]2[C@@H](C[C@H]3c4[nH]c5ccccc5c4C[C@@H]2N3C)[C@H]1CO`, for which the IC50 (in the test with KB; in test [2]) was > 25 µg/mL throughout.
With `CC(=O)C(CC(=O)O)[C@@H]1C[C@H]2c3c(c4ccccc4n3C)C[C@@H]([C@@H]1CO)N2C` (some centres not stated), the IC50 (in the test on KB; in test [2]) was > 25 µg/mL throughout.
For `C[C@H]1OC[C@@H]2[C@@H](C[C@H]3c4c(c5ccccc5n4C)C[C@@H]2N3C)[C@@H]1C=O`, the IC50 (in the test on KB; in test [2]) was > 25 µg/mL throughout.
As for `CN1[C@H]2C[C@H]3C(=O)OC[C@H]3[C@@H]1Cc1c2n(C)c2ccccc12`, the IC50 (with KB; in test [2]) was > 25 µg/mL throughout.
`C/C=C1/CN2CCc3c4n(c5ccccc35)[C@H](C(=O)OC)[C@H]1C[C@@H]42`: the IC50 in test [1] was 40 µM; in the test with KB, > 25 µg/mL; in test [2] it was > 25 µg/mL.
Consider `C[C@@H]1OC[C@@H]2[C@@H](C[C@H]3c4c(c5ccccc5n4C)C[C@@H]2N3C)[C@H]1CO` [MACROCARPINE B], for which the IC50 (with KB; in test [2]) was > 25 µg/mL in each case.
`C[C@@H]1OC[C@@H]2[C@@H](C[C@H]3c4c(c5ccccc5n4C)C[C@@H]2N3C)[C@@H]1C=O` [Talcarpine]: the IC50 (in the test with KB; in test [2]) was > 25 µg/mL each time.
Regarding `C[C@@H]1OC[C@@H]2[C@H]3C[C@H]4c5c(c6ccccc6n5C)C[C@@H]2N4[C@H](O)[C@H]31`, the values for the IC50 (in test [1]; in the test on KB; in test [2]) were 40 µM, > 25 µg/mL and > 25 µg/mL, respectively.
In the case of `CC(=O)O[C@@H]1[C@@H]2[C@@H]3C[C@H]4c5c(c6ccccc6n5C)C[C@@H]([C@@H]3CO[C@H]2C)N14`, the IC50 in test [1] was 40 µM; with KB it was > 25 µg/mL; in test [2] it was > 25 µg/mL.
Consider `C/C=C1/CN2CC[C@]3(O)c4ccccc4N4[C@H](C(=O)OC)[C@H]1C[C@H]2[C@@H]43`, for which the IC50 (in the test on KB; in test [2]) was > 25 µg/mL each time.
With `C[C@H](O)C1=CN2[C@H]3C[C@H]1[C@@H](CO)[C@@H]2Cc1c3n(C)c2ccccc12`, the IC50 (in the test on KB; in test [2]) was > 25 µg/mL each time.
As to `CN1[C@H]2C[C@@H]3[C@@H](CO[C@@]4(C)OC(=O)C[C@@H]34)[C@@H]1Cc1c2n(C)c2ccccc12`, the IC50 (in the test with KB; in test [2]) was > 25 µg/mL in each case.
With `CC(=O)C1=COC[C@@H]2[C@H]1C[C@H]1c3[nH]c4ccccc4c3C[C@@H]2N1C`, the IC50 (with KB; in test [2]) was > 25 µg/mL throughout.
On to `C[C@@H]1OC[C@@H]2[C@@H](C[C@H]3c4[nH]c5ccccc5c4C[C@@H]2N3C)[C@@H]1CO`, for which the concentration for half-maximal inhibition (IC50) (with KB; in test [2]) was > 25 µg/mL each time.
Turning to `C/C=C1/CN2[C@H]3C[C@H]1C(CO)[C@@H]2C[C@]31Nc2ccccc2C1=O` (some centres not stated), the IC50 (with KB; in test [2]) was > 25 µg/mL throughout.
For `CC1=C(C=O)[C@@H]2C[C@H]3c4c(c5ccccc5n4C)C[C@@H]([C@@H]2CO1)N3C` [ALSTONERINAL], the IC50 (with KB; in test [2]) was > 25 µg/mL throughout.
As to `C[C@@H]1OC[C@@H]2[C@@H](C[C@H]3c4c(c5ccccc5n4C)C[C@@H]2N3C)[C@@H]1CO`, the IC50 (in the test with KB; in test [2]) was > 25 µg/mL each time.
Turning to `C/C=C1/CN2CC(=O)c3c4n(c5ccccc35)[C@H](C(=O)OC)[C@H]1C[C@@H]42`, the IC50 (in the test with KB; in test [2]) was > 25 µg/mL each time.
As to `CC(=O)C1=COC[C@H]2[C@@H]3C[C@]4(C(=O)N(C)c5ccccc54)[C@H](C[C@@H]12)N3`, the IC50 (in the test on KB; in test [2]) was > 25 µg/mL each time.
In the case of `CC1=C(C=O)[C@@H]2C[C@H]3c4[nH]c5ccccc5c4C[C@@H]([C@@H]2CO1)N3C`, the IC50 (in the test with KB; in test [2]) was > 25 µg/mL throughout.
Take `C[C@@H]1OC[C@@H]2[C@H]3C[C@@H]4N([C@H](O)C13)[C@H]2C[C@@]41C(=O)N(C)c2ccccc21`: the 50% inhibitory concentration (IC50) (in the test with KB; in test [2]) was > 25 µg/mL in each case.
As for `CC(O)C[C@@H]1C[C@@H]2N[C@@H](C[C@]23C(=O)N(C)c2ccccc23)[C@@H]1CO` (some centres not stated), the IC50 (in the test with KB; in test [2]) was > 25 µg/mL throughout.
`CC(=O)C[C@@H]1C[C@@H]2N3[C@@H](C)OC[C@H]1[C@@H]3C[C@]21C(=O)N(C)c2ccccc21`: the IC50 (in the test on KB; in test [2]) was > 25 µg/mL in each case.
Regarding `C[C@H](O)C[C@H]1C[C@@H]2N3COC[C@@H]1[C@@H]3CC21C(=O)N(C)c2ccccc21` (some centres not stated), the IC50 (in the test with KB; in test [2]) was > 25 µg/mL each time.
Take `CC(O)C[C@@H]1C[C@@H]2N3COC[C@H]1[C@@H]3C[C@]21C(=O)N(C)c2ccccc21` (some centres not stated): the IC50 (with KB; in test [2]) was > 25 µg/mL each time.
Regarding `C[C@H](O)C[C@@H]1C[C@@H]2N[C@@H](C[C@@]23C(=O)N(C)c2ccccc23)[C@@H]1CO`, the IC50 (in the test with KB; in test [2]) was > 25 µg/mL each time.
Consider `C[C@@H]1OC[C@@H]2[C@@H](C[C@@H]3N[C@H]2Cc2c3n(C)c3ccccc23)[C@H]1CO`, for which the IC50 (with KB; in test [2]) was > 25 µg/mL throughout.
Turning to `CC(=O)C[C@@H]1C[C@H]2c3c(c4ccccc4n3C)C[C@@H]([C@@H]1CO)N2C`, the half-inhibitory concentration (IC50) (in the test on KB; in test [2]) was > 25 µg/mL each time.
Turning to `CC(=O)C1=COC[C@H]2[C@@H]3C[C@]4(C(=O)Nc5ccccc54)[C@H](C[C@@H]12)N3`, the IC50 (in the test with KB; in test [2]) was > 25 µg/mL each time.
On to `C[C@@H]1OC[C@@H]2[C@@H](C[C@@H]3N[C@H]2Cc2c3n(C)c3ccccc23)[C@@H]1CO`, for which the IC50 (in the test with KB; in test [2]) was > 25 µg/mL in each case.
Consider `COc1ccc2c(c1)c1c(n2C)[C@@H]2C[C@H]3[C@@H](CO)[C@H](C)OC[C@H]3[C@H](C1)N2C`, for which the IC50 (in the test on KB; in test [2]) was > 25 µg/mL in each case.
`C/C=C1\C(=O)OC[C@H]2[C@@H]3Cc4c(n(C)c5ccccc45)[C@H](C[C@@H]12)N3`: the half-inhibitory concentration (IC50) (in the test on KB; in test [2]) was > 25 µg/mL throughout.
On to `C[C@H](O)C1=CN2[C@H]3C[C@H]1[C@@H](CO)[C@@H]2C[C@@]31C(=O)N(C)c2ccccc21`, for which the IC50 (with KB; in test [2]) was > 25 µg/mL throughout.
For the molecule `C[C@H]1OC[C@@H]2[C@H]3C[C@H]4c5c(c6ccccc6n5C)C[C@@H]2[N+]4(C)[C@H](O)[C@H]31`, the IC50 (in the test with KB; in test [2]) was > 25 µg/mL each time.
For the molecule `CC(=O)C1=COC[C@@H]2[C@H]1C[C@H]1c3c(c4ccccc4n3C)C[C@@H]2N1C` [ALSTONERINE], the IC50 in test [1] was 10 µM; in the test on KB, > 25 µg/mL; in test [2] it was > 25 µg/mL.

Source of the values: ChEMBL document CHEMBL3351669, “Oxidized derivatives of macroline, sarpagine, and pleiocarpamine alkaloids from Alstonia angustifolia” (J Nat Prod, 2014).
